Hits are enriched below; roughly 3.8% of the tested compounds scored in any of these assays.
KCNQ1 act: potentiators or activators of KCNQ1 channel, primary screen, cell-based, thallium flux, high-throughput. Potassium voltage-gated channel subfamily KQT member 1 (Homo sapiens), P51787. CHO-K1 KCNQ1, thallium flux FluxOR fluorescence; hits give high values. B-score at 10 µM. 0.35% of 310,000 active. AID 2648, 2010;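 active = fluorescence ratio B-score, a plate-corrected score, at least three library SD, with initial intensity B-score within 5 SD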
Target sequence (P51787 whole entry, looked up): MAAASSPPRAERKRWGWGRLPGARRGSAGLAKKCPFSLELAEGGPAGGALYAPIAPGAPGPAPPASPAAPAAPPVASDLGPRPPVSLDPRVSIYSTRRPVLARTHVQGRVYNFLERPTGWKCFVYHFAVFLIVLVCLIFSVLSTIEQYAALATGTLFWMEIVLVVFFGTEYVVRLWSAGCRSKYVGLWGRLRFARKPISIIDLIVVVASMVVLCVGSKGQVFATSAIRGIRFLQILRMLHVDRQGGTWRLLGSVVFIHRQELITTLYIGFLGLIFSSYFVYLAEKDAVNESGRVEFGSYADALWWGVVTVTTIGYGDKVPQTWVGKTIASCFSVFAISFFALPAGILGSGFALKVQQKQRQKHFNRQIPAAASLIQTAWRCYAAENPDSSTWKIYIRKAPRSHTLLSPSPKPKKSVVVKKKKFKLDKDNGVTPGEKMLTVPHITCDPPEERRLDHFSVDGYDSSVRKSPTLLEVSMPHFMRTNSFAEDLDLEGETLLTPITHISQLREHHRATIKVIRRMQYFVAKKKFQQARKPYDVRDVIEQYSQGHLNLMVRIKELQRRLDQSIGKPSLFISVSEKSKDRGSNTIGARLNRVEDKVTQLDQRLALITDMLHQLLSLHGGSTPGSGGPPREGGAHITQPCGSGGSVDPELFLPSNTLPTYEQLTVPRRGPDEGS
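Assay system: CHO-K1 cells stably expressing KCNQ1. Medium: assay buffer for compound exposure, DMSO matched across wells. Timing: 37 °C overnight plating, 90-min dark dye load, 20-min compound pretreatment. Signal: kinetic FluxOR fluorescence, 10 s baseline plus 110 s post-stimulus.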
KCNQ1 block: inhibitors of human KCNQ1 channel, primary screen, cell-based, thallium flux, high-throughput; Potassium voltage-gated channel subfamily KQT member 1 (Homo sapiens), P51787; CHO-K1 KCNQ1, FluxOR thallium flux fluorescence; hits give high values; B-score at 10 µM; 1.3% of 310,000 active; AID 2642, 2010;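 active = compounds whose thallium flux B-score, printed positive for inhibition, exceeds three library SD while starting fluorescence stays within three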;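 also: channel opened by potassium depolarization with thallium stimulus after 20 min compound exposure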
KCNK9 inh: KCNK9 potassium channel inhibitors, primary screen, HEK293 cells, thallium flux | FluxOR thallium flux fluorescence; hits give low values | B-score at 10 µM | 1.2% of 310,000 active;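 active = ratio B-score over 3 SD below the library mean, with starting fluorescence within 5 SD of its mean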;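 also: negative B-score means less thallium flux so channel inhibition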
hERG protect: hERG rescue from dofetilide block, primary screen, cell-based, CHO-hERG, FluxOR thallium flux, dofetilide IC70; activation (rescue from dofetilide block), less the hit threshold, % at 10 µM; 0.51% of 310,000 active; dofetilide IC70 present; Voltage-gated inwardly rectifying potassium channel KCNH2 (Homo sapiens), Q12809;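 active = activation above the mean of controls blocked by dofetilide plus 5 SD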;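 also: thallium influx through hERG after potassium depolarization seen as dye fluorescence rise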
KCNK3 inh: human KCNK3 channel inhibitors, primary screen, CHO cells, FluxOR thallium flux, B-score; 0.84% of 340,000 active; AID 602410, 2012; Potassium channel subfamily K member 3 (Homo sapiens), O14649; FluxOR fluorescence; hits give low values; B-score at 10 µM;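 active = B-score under library mean minus 4 SD, starting fluorescence ratio at most library mean plus 5 SD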;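 also: more negative B-score means stronger inhibition of thallium flux through KCNK3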
Kir21 inh: inhibitors of mouse Kir2.1 inward-rectifier potassium channel. Inward rectifier potassium channel 2 (Mus musculus), P35561. HEK293-Kir2.1, FluxOR thallium flux fluorescence; hits give low values. B-score at 10 µM. 0.85% of 310,000 active. AID 1672, 2009;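 active = fluorescence ratio B-score at or below minus 3 SD of library scores, with starting-brightness B-score within 2 SD, cut at about -4.2 in these data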;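 also: channel flux triggered by added potassium and thallium sulfate stimulus; B-score of peak minus minimum fluorescence over baseline after thallium stimulus; more negative B-score means stronger Kir2.1 block with less thallium influx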
KCNQ1 block val: KCNQ1 potassium channel inhibitors, confirmation, cell-based, Tl flux, duplicate | AID 588353, 2011 | KCNQ1 cell line, FluxOR thallium flux fluorescence | 93% of 1,600 active | shares compounds with KCNQ1 block | inhibition, % at 10 µM;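 active = primary screen active, with duplicate mean exceeding buffer control mean plus 3 SD of buffer wells, cut at about 28% in these data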;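 also: 0% = buffer control ratio and 100% = XE991 inhibitor control ratio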
CHO KCNQ1 ctr: thallium flux effects in parental CHO cells, counter-screen for KCNQ1 inhibitor project, cell-based, Tl flux. shares compounds with KCNQ1 block. parental CHO-K1, FluxOR thallium flux fluorescence ratio; hits give low values; zero means no signal rise above baseline. fluorescence ratio (Tl flux) at 10 µM. 21% of 1,600 active;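 active = mean of duplicate thallium-flux fluorescence ratios in parental host cells more than 5 SD below the buffer control mean, cut at about 0.38 in these data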;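 also: ratio is peak minus minimum fluorescence divided by baseline fluorescence; actives read low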
KCNQ1 APC inh: KCNQ1 channel inhibitors, confirmation, orthogonal assay, cell-based, automated electrophysiology. KCNQ1-CHO cells, automated patch clamp current. 20% of 490 active. AID 624120, 2012. calls only at 10 µM. shares compounds with KCNQ1 block;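 active = KCNQ1 current drop exceeding 3 SD of negative control wells, seen in both duplicate runs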;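 also: steady state current during a 2 s step from -80 to +40 mV; negative values mean current inhibition and positive values mean potentiation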
KCNQ2 inh: KCNQ2 channel inhibition, selectivity assay for KCNQ1 inhibitor project, cell-based. shares compounds with KCNQ1 block. KCNQ2 cells, FluxOR thallium flux fluorescence. inhibition, % at 10 µM. 71% of 1,600 active. AID 651746, 2012;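 active = mean percent inhibition of the KCNQ2 thallium signal more than 5 SD above the buffer-only control wells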;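 also: KCNQ2 expressed in CHO cells; 0% = buffer control wells and 100% = XE-991 inhibitor control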
KCNQ1 KCNE1 spec: KCNQ1/KCNE1 channel inhibition, selectivity assay for KCNQ1 inhibitor project, CHO-K1 cells, thallium flux, FluxOR; shares compounds with KCNQ1 block; FluxOR thallium flux fluorescence; inhibition, % at 10 µM; 77% of 1,600 active; AID 652147, 2013;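 active = mean percent inhibition of duplicate wells above the buffer-only control mean plus 3 SD of those controls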;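 also: 0% = buffer only wells and 100% = XE-991 inhibitor control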
Numbers without * were called inactive; i = inactive; . = not tested or not shown; + = active, no number.

SMILES	KCNQ1 act	KCNQ1 block	KCNK9 inh	hERG protect	KCNK3 inh	Kir21 inh	KCNQ1 block val	CHO KCNQ1 ctr	KCNQ2 inh	KCNQ1 KCNE1 spec	others
CCC(=O)c1cccc(-c2ccccc2)c1CC	.	.	.	.	i	.	.	.	.	.
CC(C)(C)[C@H]1COC(=O)CC/C=C\C[C@H](CC(=O)N(CCO)Cc2ccccc2)C(=O)N1	.	.	.	.	i	.	.	.	.	.
COc1ccc(C2CC(C)(c3ccc(OC)cc3)Nc3ccccc3N2)cc1 (stereo not given)	i	i	i	-5.1	i	1.12	.	.	.	.
c1csc(-c2nnc(NC3CCCCC3)c3ccccc23)c1	i	10*	i	-19.1	i	0.67	52.5*	0.551	68.7%*	51.0%*
CSc1nnc(C)c(/C=C/Nc2ccc(Cl)cc2)n1	i	11*	i	-1.2	i	-2.94	48.5*	0.429	i	87.5%*
CCOC(=O)CSC1=C(C#N)C(c2ccco2)C(C(=O)Nc2cccc(C(F)(F)F)c2)=C(C)N1 (stereo not given)	i	8*	i	-13.9	i	-0.15	145.0*	0.393	124.7%*	+	KCNQ1 APC inh=i
Oc1cccc(NC(=S)Nc2ccc(SC(F)F)cc2)c1	i	10*	i	-12.9	i	-0.11	68.0*	0.529	i	90.0%*
O=C(Nc1ccc(C(=O)O)cc1)/C(=C\c1cccc([N+](=O)[O-])c1)NC(=O)c1ccc(Br)o1	i	i	i	-6.3	i	-0.95	.	.	.	.
Cc1cc(Br)ccc1NC(=O)c1sc2ncnc(N3CCN(c4ccccn4)CC3)c2c1C	i	6*	i	-16.9	i	-0.43	89.0*	0.44	103.7%*	82.5%*	KCNQ1 APC inh=i
COc1ccc(NC(=O)c2sc3ncnc(N4CCN(c5ccccn5)CC4)c3c2C)cc1Cl	i	8*	i	-19.0	i	-0.19	80.0*	0.401	97.0%*	108.0%*
O=C(c1cnn2c(-c3ccccc3)cc(-c3ccccc3)nc12)N1CCN(Cc2ccccc2)CC1	i	7*	i	-12.6	i	0.02	129.5*	0.311*	153.7%*	+
O=C(Nc1ccccc1)C1C(c2ccccc2)C1(Cl)Cl (stereo not given)	i	14*	i	-11.5	i	0.16	102.0*	0.433	101.0%*	136.5%*	KCNQ1 APC inh=+
S=C(NCCSCc1ccccc1Cl)Nc1ccccc1	i	10*	i	-9.8	i	-0.08	106.5*	0.433	87.3%*	58.0%*	KCNQ1 APC inh=i
O=C(c1cc2nc(-c3ccccc3)cc(C(F)(F)F)n2n1)N1CCOCC1	i	i	i	-1.0	i	-0.48	.	.	.	.
Cc1c(C(=O)Nc2c(F)cccc2F)sc2ncnc(N3CCN(c4ccccc4)CC3)c12	i	7*	i	-15.1	i	0.13	64.5*	0.455	104.0%*	88.0%*
COc1ccc(-c2csc(NC(=O)CSc3nc(SC)ns3)n2)cc1	i	9*	i	-18.6	i	-1.31	114.0*	0.427	65.7%*	116.5%*	KCNQ1 APC inh=i
O=C(Nc1ccc(Br)cc1)c1ccc(F)c(S(=O)(=O)NCc2cccs2)c1	i	7*	i	-18.0	i	-0.16	140.5*	0.519	92.3%*	130.0%*
CC(=O)N1CCN(S(=O)(=O)c2ccc(S(=O)(=O)NC3CCCCC3)cc2)CC1	i	i	i	-4.0	i	1.35	.	.	.	.
CCOc1ccccc1Nc1ccnc2cc(Cl)ccc12	i	i	i	-12.3	i	0.48	.	.	.	.
Cc1cccc(NC(=O)C2CCN(S(=O)(=O)c3c(C)c(C)cc(C)c3C)CC2)n1	i	6*	i	-21.8	i	0.93	77.5*	0.402	77.0%*	177.0%*
Cc1ccc(S(=O)(=O)NC(C(=O)Oc2ccc3ccc(=O)oc3c2)c2ccccc2)cc1 (stereo not given)	i	i	i	-14.3	i	0.16	.	.	.	.
CN(C)c1ccc(/C=C2\CCC/C(=C\c3ccccc3)C2=O)cc1	i	i	i	-8.9	i	-1.12	.	.	.	.
c1ccc(-c2cn3nc4c(nc3n2)CCCC4)cc1	i	8*	i	-17.2	i	-1.38	39.5*	0.396	76.3%*	75.5%*
COc1ccc(-c2csc(Nc3ncccc3C)n2)cc1OC	i	i	i	-3.3	i	-1.11	.	.	.	.
CC(C)n1ncc2c(C(=O)NCCOc3ccccc3F)cc(C3CC3)nc21	.	.	.	.	i	.	.	.	.	.
CN(C(=O)c1ccccc1C(=O)OCC(=O)c1ccc(F)c(F)c1)C1CCCCC1	.	.	.	.	i	.	.	.	.	.
Cc1ccsc1C(=O)Nc1ccc(S(=O)(=O)N2CCOCC2)cc1	.	.	.	.	i	.	.	.	.	.
Cc1ccccc1NC(=O)COC(=O)/C=C/c1cccc(C(F)(F)F)c1	i	i	i	-1.0	i	0.13	.	.	.	.
CCCCCCC(C)n1[nH]c(=O)cc1N (stereo not given)	i	i	i	-7.4	i	-0.3	.	.	.	.

Compound activity as filed in PubChem.
